Measurements taken from ChEMBL document CHEMBL1144682, “Glycosyl and polyalcoholic prodrugs of lonidamine” (Bioorg Med Chem Lett, 2008).
In brackets after ≈: the same amount, converted by molar mass. Activity calls are given as the source filed them. No cut-off for these calls is given here.

Key:
[1] = Partition coefficient, log P of the compound; assay type: physicochemical; details: octanol/water
[2] = Solubility in water; assay type: physicochemical; details: for solubility: water
PC-3 = experiment: Growth inhibition of human PC3 cells by SRB assay; assay type: functional
Summary of the method: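 Human PC-3 prostate cancer cells tested by sulforhodamine B assay following the NCI protocol. Concentrations went up to 100 μM, and GI50 was derived.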

[3] = Cell cycle arrest in human SKOV cells assessed as decrease in S phase accumulation at 150 uM after 12 hrs by flow cytometry; assay type: functional, cell-based
Summary of the method: (§1)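 SK-OV ovarian carcinoma cells exposed for 12 h to drug at 50 or 150 μM with 0.01% DMSO present. Cells stained with propidium iodide and analysed by flow cytometry for G1, S and G2 distribution. Values are means ± SEM of three independent experiments.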

[4] = Chemical stability assessed as half life of hydrolysis at pH 1.3; assay type: physicochemical; details: buffer
Summary of the method: (§2)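 Non-enzymatic chemical hydrolysis of the prodrugs in buffer at pH 1.3 (simulated gastric conditions) and in phosphate buffer at pH 7.4, at 37 °C. Followed for up to 120 h. First-order kinetic plots gave Kobs and t1/2. Values are means of three experiments with SEM.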

[5] = Cell cycle arrest in human SKOV cells assessed as accumulation at G1 phase at 150 uM after 12 hrs by flow cytometry; assay type: functional, cell-based; summary of the method: as §1
[6] = Stability in human plasma assessed as half life of hydrolysis; assay type: ADME, cell-free
Summary of the method: (§3)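 Enzymatic hydrolysis in 80% rat plasma or 80% human plasma at 37 °C. t1/2 taken from first-order kinetic plots. Values are means of three experiments with SEM.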

[7] = Stability in rat plasma assessed as half life of hydrolysis; assay type: ADME, cell-free; summary of the method: as §3
[8] = Chemical stability assessed as half life of hydrolysis at pH 7.4; assay type: physicochemical; details: buffer; summary of the method: as §2
[9] = Cytotoxicity against human SKOV cells at 300 uM after 12 hrs; assay type: functional
Summary of the method: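 SK-OV ovarian carcinoma cells treated for 12 h at 50, 150 or 300 μM drug with 0.01% DMSO present. Cell viability read out as % inhibition.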

[10] = Cell cycle arrest in human SKOV cells assessed as decrease in S phase accumulation at 50 uM after 12 hrs by flow cytometry; assay type: functional, cell-based; summary of the method: as §1

SMILES	logP [1]	solubility [2] [µg/mL]	half-life [4] [h]	half-life [6] [h]	half-life [7] [h]	half-life [8] [h]	other results
O=C(OC[C@H]1O[C@@H](O)[C@H](O)[C@H]1O)c1nn(Cc2cc(Cl)cc(Cl)c2)c2ccccc12	3.4	1.3 (≈ 2.87 µM)					
O=C(OC[C@@H](O)[C@H](O)CO)c1nn(Cc2cc(Cl)cc(Cl)c2)c2ccccc12	3.04	1.2 (≈ 2.82 µM)					
O=C(O)c1nn(Cc2ccc(Cl)cc2Cl)c2ccccc12 [LONIDAMINE]	1.3	17 (≈ 52.9 µM)					Activity (PC-3): inactive
O=C(OC[C@@H](O)[C@H](O)COC(=O)c1nn(Cc2cc(Cl)cc(Cl)c2)c2ccccc12)c1nn(Cc2cc(Cl)cc(Cl)c2)c2ccccc12							Activity ([2]; buffer): Not Active
O=C(OC[C@H]1OC(O)[C@H](O)[C@@H](O)[C@H]1O)c1nn(Cc2cc(Cl)cc(Cl)c2)c2ccccc12 (stereo not given in full)	2.54	84.3 (≈ 174 µM)	> 120	2.06	0.995	114	Activity [3]: Active; GI50 (PC-3): 3.16 µM; Activity [5]: Active; inhibition at 300 µM [9]: 60%; Activity [10]: Active
O=C(O[C@@H]([C@H](O)[C@H](O)CO)[C@H](O)CO)c1nn(Cc2cc(Cl)cc(Cl)c2)c2ccccc12	2.55	137 (≈ 283 µM)	> 120	6	2.17	80.7	GI50 (PC-3): 3.16 µM; inhibition at 300 µM [9]: 30%
O=C(OCC(O)CO)c1nn(Cc2cc(Cl)cc(Cl)c2)c2ccccc12 (stereo not given)	3.96	0.51 (≈ 1.29 µM)					
O=C(O[C@@H]1[C@@H](O)[C@H](O)O[C@H](CO)[C@H]1O)c1nn(Cc2cc(Cl)cc(Cl)c2)c2ccccc12	2.19	118 (≈ 245 µM)	> 120	0.711	0.534	44.1	
